In the library only some 2.1% were active in any assay of this set; here they are far more common.
APJ antagonist – antagonists of human apelin receptor APJ, primary screen, CHO-K1 cells, beta-arrestin complementation, luminescence; hit rate 0.32% among 330,000; inhibition, % at 20 µM; AID 2521, 2010; P35414;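 active = inhibition above about 40% at 20 µM, limit read from the data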;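 also: cells challenged with 10 nM apelin-13 agonist together with compound; plate controls were apelin-13 plus DMSO wells for no effect and DMSO wells lacking apelin-13 for full effect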
EBI2 antag – EBI2 receptor antagonists, beta-arrestin recruitment, primary screen, cell-based, luminescence, 7a,25-OHC stimulation, uHTS | G-protein coupled receptor 183 (Homo sapiens), P32249 | 7a,25-OHC stimulated | inhibition, % at 5 µM | hit rate 0.81% among 360,000 | AID 651636, 2012; in the data active = inhibition above about 38%;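 also: enzyme fragment complementation signal reports receptor beta-arrestin coupling in cells; 0% = agonist plus DMSO wells and 100% = wells without agonist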
Target sequence (P32249 whole entry, looked up, the tested form may be a part): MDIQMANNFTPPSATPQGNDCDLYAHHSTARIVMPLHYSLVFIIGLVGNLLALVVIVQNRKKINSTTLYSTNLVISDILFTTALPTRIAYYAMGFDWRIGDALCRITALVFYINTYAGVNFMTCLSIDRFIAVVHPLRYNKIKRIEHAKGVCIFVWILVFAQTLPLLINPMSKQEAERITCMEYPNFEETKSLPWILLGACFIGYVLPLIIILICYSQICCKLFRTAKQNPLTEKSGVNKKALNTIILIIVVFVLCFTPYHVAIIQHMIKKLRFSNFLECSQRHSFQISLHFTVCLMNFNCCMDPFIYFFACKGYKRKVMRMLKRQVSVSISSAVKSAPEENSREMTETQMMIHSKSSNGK
CCR6 antagonist – CCR6 receptor antagonists, primary screen, cell-based, CHO-K1, luminescence, beta-arrestin, uHTS; C-C chemokine receptor type 6 (Homo sapiens), P51684; CHO-K1 CCR6 PathHunter beta-arrestin, CCL20-stimulated; inhibition, % at 20 µM; hit rate 0.49% among 340,000;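 active = compounds whose inhibition of the agonist-driven luminescence signal at 20 µM reaches about 50%, limit read from the data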;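 also: cells stimulated with CCL20 at 14 nM final; plate controls were DMSO with CCL20 for no effect and DMSO without agonist for full effect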
CXCR6 block – CXCR6 receptor inhibitors, primary screen, cell-based, beta-arrestin, luminescence, CHO-K1 PathHunter, 1536-well; AID 602244, 2012; hit rate 0.36% among 360,000; C-X-C chemokine receptor type 6 (Homo sapiens), O00574; inhibition, % at 20 µM; in the data active = inhibition above about 34%, passing the limit was not always enough;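 also: antagonist mode with CXCL16 agonist at 10 nM final; 0% = 10 nM CXCL16 with DMSO and 100% = unstimulated wells without agonist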
HTR2A ag – mouse Htr2a agonists via beta-arrestin recruitment, primary screen, cell-based, luminescence | 5-hydroxytryptamine receptor 2A (Mus musculus), P35363 | CHO-K1 mHTR2A beta-arrestin complementation; percent of 30 µM serotonin response | activation, % at 7.6 µM | hit rate 0.66% among 360,000 | AID 624169, 2012;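 active = activation above a run cutoff, the mean activation of all tested compounds plus 3 SD, cut at about 14% in these data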;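 also: 0% = plate median of compound wells and 100% = 30 µM serotonin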
APJ agonist – agonists of human apelin receptor APJ, primary screen, CHO-K1 cells, PathHunter beta-arrestin, luminescence | P35414 | 0% DMSO wells, 100% apelin | activation, % at 20 µM | hit rate 0.11% among 330,000;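 active = activation more than six SD over the plate average, tested at 20 µM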;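 also: 0% = DMSO alone and 100% = apelin-13 at 10 nM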
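Assay system – PathHunter CHO-K1 APJ (AGTRL-1) beta-arrestin reporter cells · Compound – one dose, 20 µM compound, 1% DMSO · Timing – compound 90 min 25 °C, reagent 1 h · Measured by – luminescence from split beta-galactosidase complementation, Galacton Star/Emerald II substrate · Measure – beta-arrestin recruitment to APJ as agonist activity, luminescent signal · Benchmarks – DMSO vs Apelin-13 10 nM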
APJ ag conf – agonists of human apelin receptor APJ, confirmation, cell-based, single concentration, CHO-K1, beta-arrestin, luminescence; shares compounds with APJ agonist; CHO-K1 APJ PathHunter beta-arrestin; activation, % at 20 µM; hit rate 10% among 310; AID 2764, 2010;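 active = activation above 40%, taking the highest of four retests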;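 also: plate controls were DMSO wells for no effect and apelin-13 at 10 nM for full effect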
Active calls of the source: *.

For Cc1ccc(-c2cc(C(=O)Nc3ccncc3)c3ccccc3n2)cc1 the results were APJ antagonist -24, EBI2 antag -41, CCR6 antagonist -36, CXCR6 block -6, HTR2A ag 0, APJ agonist 31* and APJ ag conf 11.
Screening Nc1ccc2nc(CCCCCCCCc3nc4ccc(N)cc4[nH]3)[nH]c2c1 returned APJ antagonist -15, EBI2 antag -9, CCR6 antagonist 8, CXCR6 block -5, HTR2A ag 0 and APJ agonist 0.
Screening CCCCCN1C=CC(=C2C(=O)c3ccccc3C2=O)C=C1 returned APJ antagonist 20, EBI2 antag 2, CCR6 antagonist 0, CXCR6 block -1, HTR2A ag 3 and APJ agonist -3.
`O=[N+]([O-])c1cc(-c2nc3nc4ccccc4nc3n2CCc2ccccc2)cc([N+](=O)[O-])c1` gave APJ antagonist -49, EBI2 antag -6, CCR6 antagonist 13, CXCR6 block -6, HTR2A ag 6, APJ agonist 17* and APJ ag conf 10.
Screening CC(=O)c1c(C)[nH]c(C(=O)OCc2cc(-c3ccco3)on2)c1C returned APJ antagonist 8, EBI2 antag -5, CCR6 antagonist 8, CXCR6 block 2, HTR2A ag 12, APJ agonist 13* and APJ ag conf 4.
For COC(=O)CCCC1=CC2=CC(=O)C(C)(OC(=O)c3cccs3)C(=O)C2=CN1C1CCCCC1 (stereo unspecified) the results were APJ antagonist -47, EBI2 antag -8, CCR6 antagonist -5, CXCR6 block -21, HTR2A ag 7, APJ agonist 92* and APJ ag conf 21.
For O=C(CSc1n[nH]c(=O)n1C1CC1)Nc1cc(Cl)ccc1Oc1ccccc1 the results were APJ antagonist -16, EBI2 antag -9, CCR6 antagonist -5, CXCR6 block -11, HTR2A ag 11, APJ agonist 12* and APJ ag conf 20.
Screening O=[N+]([O-])c1ccc2nc(-c3ccc(Cl)cc3)[nH]c2c1 returned APJ antagonist -15, EBI2 antag 11, CCR6 antagonist -24, CXCR6 block -6, HTR2A ag -2, APJ agonist 14* and APJ ag conf 31.
`CN(C)c1ccc(/C=C2/NC(=O)NC2=O)cc1` gave APJ antagonist 3, EBI2 antag 6, CCR6 antagonist 4, CXCR6 block 14, HTR2A ag 2 and APJ agonist -1.
For O=C(OCC(=O)N1CCCC1=O)c1cc2ccccc2o1 the results were APJ antagonist -4, EBI2 antag -8, CCR6 antagonist -2, CXCR6 block -3, HTR2A ag -4, APJ agonist 16* and APJ ag conf 14.
`CCOC(=O)N1CCN(CC(=O)Nc2cccc(Br)c2)CC1` gave APJ antagonist -21, EBI2 antag -2, CCR6 antagonist 13, CXCR6 block 9, HTR2A ag -2 and APJ agonist -5.
`CCOc1cc2[nH]c(=S)n(CCCN3CCOCC3)c(=O)c2cc1OCC` gave APJ antagonist 1, EBI2 antag 8, CCR6 antagonist -1, CXCR6 block -1, HTR2A ag -1, APJ agonist 17* and APJ ag conf 24.
For Cc1ccc(F)cc1NC(=O)C1C2CCC(O2)C1C(=O)O (stereo unspecified) the results were APJ antagonist 9, EBI2 antag -2, CCR6 antagonist 10, CXCR6 block -2, HTR2A ag 5 and APJ agonist 0.
COc1ccc(-c2ccc3c(c2)S(=O)(=O)c2cccc(C(=O)NC4CCCC4)c2C3=O)cc1OC was read as APJ antagonist 1, EBI2 antag -21, CCR6 antagonist -3, CXCR6 block 3, HTR2A ag 0, APJ agonist 9.0* and APJ ag conf 11.
CC(=O)c1cccc(NC(=O)c2c(F)c(F)c(F)c(F)c2F)c1 was read as APJ antagonist 2, EBI2 antag 6, CCR6 antagonist -15, CXCR6 block -17, HTR2A ag 8 and APJ agonist 2.
CS(=O)c1nc(-c2ccc(Br)cc2)cc(-c2ccccc2)c1C#N (stereo unspecified) was read as APJ antagonist -6, EBI2 antag 64*, CCR6 antagonist 10, CXCR6 block -16, HTR2A ag -4, APJ agonist 36* and APJ ag conf 18.
For Cc1ccc(CCN=c2c([N+](=O)[O-])nn(-c3ccccc3)n2O)cc1 the results were APJ antagonist -46, EBI2 antag -9, CCR6 antagonist -24, CXCR6 block -13, HTR2A ag 3, APJ agonist 14* and APJ ag conf 25.
O=C(Nc1cc([N+](=O)[O-])ccc1C(=O)NCCN1CCOCC1)c1ccccc1 was read as APJ antagonist -41, EBI2 antag -7, CCR6 antagonist -3, CXCR6 block -4, HTR2A ag -5 and APJ agonist 15.
For C[C@@H]1CN(C(=O)c2nc3ccc(Cl)cn3c2CNCC[C@@H]2C[C@@H]3C=C[C@H]2C3)C[C@H](C)O1 the results were APJ antagonist -1, EBI2 antag 9, CCR6 antagonist 7, CXCR6 block 4, HTR2A ag -1 and APJ agonist -5.
For CCCOc1ccc(/C=N/NC(=O)c2ccc(Cn3cc([N+](=O)[O-])cn3)o2)cc1 the results were APJ antagonist 10, EBI2 antag 1, CCR6 antagonist 11, CXCR6 block 7, HTR2A ag 0 and APJ agonist 4.
For Cc1ccc(NC(=O)CSc2ccccc2NC(=O)c2cccc(Cl)c2)cc1Cl the results were APJ antagonist -26, EBI2 antag -6, CCR6 antagonist -1, CXCR6 block -13, HTR2A ag 1, APJ agonist 14* and APJ ag conf 11.
Screening O=C(COc1ccccc1[N+](=O)[O-])Nc1ccc(N2CCN(C(=O)c3cccs3)CC2)cc1 returned APJ antagonist -19, EBI2 antag -26, CCR6 antagonist -17, CXCR6 block 3, HTR2A ag 2, APJ agonist 16* and APJ ag conf 24.
For Cc1cccc(CS(=O)(=O)c2ncc(CO)n2C)c1 the results were APJ antagonist -23, EBI2 antag -10, CCR6 antagonist -3, CXCR6 block -10, HTR2A ag 5 and APJ agonist -4.
`C=CCN1C=C2C(=O)C(C)(OC(=O)CC)C(=O)C=C2C=C1CCCC` (stereo unspecified) gave APJ antagonist 10, EBI2 antag -9, CCR6 antagonist -15, CXCR6 block -23, HTR2A ag 2 and APJ agonist 20.
